From ChEMBL document CHEMBL4390700, “Design, synthesis and antitumour and anti-angiogenesis evaluation of 22 moscatilin derivatives” (Bioorg Med Chem, 2019)
Active and inactive are the calls of the source. The rule behind the calls is not given here.

What was measured:
A549 = assay: Antiproliferative activity against human A549 cells incubated for 72 hrs by MTT assay; type: functional, cell-based; details: A549, 72 h
How it was run: (§1)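 5×10³ cells per well preincubated 12 h at 37 °C, 5% CO₂. Medium replaced with fresh medium containing compound at various concentrations, DMSO ≤0.1%, for 72 h at 37 °C. MTT 0.5 mg/mL final added for 2 h; formazan dissolved in DMSO, A570 read; viability expressed relative to untreated cells.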

HepG2 = assay: Antiproliferative activity against human HepG2 cells incubated for 72 hrs by MTT assay; type: functional, cell-based; details: HepG2, 72 h; how it was run: as §1
MDA-MB-231 = assay: Antiproliferative activity against human MDA-MB-231 cells incubated for 72 hrs by MTT assay; type: functional, cell-based; details: MDA-MB-231, 72 h; how it was run: as §1
MKN-45 = assay: Antiproliferative activity against human MKN45 cells incubated for 72 hrs by MTT assay; type: functional, cell-based; details: MKN-45, 72 h; how it was run: as §1
HCT-116 [1] = assay: Antiproliferative activity against human HCT116 cells incubated for 72 hrs by MTT assay; type: functional, cell-based; details: HCT-116, 72 h; how it was run: as §1
Danio rerio = species: Danio rerio; assay: Anti-angiogenic activity in zebrafish-guided angiogenesis model assessed as reduction in inter-segmental blood vessels measured at 72 hpf by fluorescence microscopy; type: functional
How it was run: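 Tg(fli-1:EGFP) zebrafish embryos, dechorionated at 24 hpf, 20 per group, kept in embryo water containing compound at 28.5 °C for a further 48 h. All compounds screened first at 50 μM; active ones titrated for minimum effective dose. At 72 hpf embryos anesthetized in 0.016% tricaine and intersegmental vessels imaged by fluorescence microscopy. SU5416 positive control.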

HCT-116 [2] = assay: Induction of apoptosis in human HCT116 cells assessed as early apoptotic cells level at 1 uM incubated for 48 hrs by Annexin V-FITC and propidium iodide staining based flow cytometry; type: functional
How it was run: (§2)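 HCT116 seeded 2 × 10⁵ cells/well, adhered overnight, then exposed to compound for 48 h. Annexin V-FITC/PI double staining, read by flow cytometry. Early apoptotic cells counted as Annexin V+/PI− (lower right quadrant), late apoptotic as Annexin V+/PI+ (upper right). Culture at 37 °C, 5% CO₂, medium with 10% FBS and penicillin/streptomycin, DMSO ≤0.1%.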

HCT-116 [3] = assay: Induction of apoptosis in human HCT116 cells assessed as late apoptotic cells level at 1 uM incubated for 48 hrs by Annexin V-FITC and propidium iodide staining based flow cytometry; type: functional; how it was run: as §2
[4] = Cytotoxicity against human NCM460 cells assessed as cell viability at 50 uM incubated for 72 hrs by MTT assay; type: cell-based; details: read-out: Activity
How it was run: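 NCM460 colon cells exposed to compound at 0.1, 1, 2, 5, 10, 20, 30, 40 and 50 μM; viability expressed as percent. Media carried penicillin G, streptomycin and 10% FBS; culture at 37 °C, 5% CO₂.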

HCT-116 [5] = assay: Induction of morphological changes in human HCT116 cells assessed as induction of tensile deformation at 1 to 10 uM incubated for 48 hrs by Hoechst 33342 staining based fluorescence microscopy; type: functional, cell-based
HCT-116 [6] = assay: Induction of morphological changes in human HCT116 cells assessed as induction of slow growth at 1 to 10 uM incubated for 48 hrs by Hoechst 33342 staining based fluorescence microscopy; type: functional, cell-based
HCT-116 [7] = assay: Induction of morphological changes in human HCT116 cells assessed as induction of cell distortion at 1 to 10 uM incubated for 48 hrs by Hoechst 33342 staining based fluorescence microscopy; type: functional
HCT-116 [8] = assay: Induction of apoptosis in human HCT116 cells assessed as induction of chromatin congregation at 1 to 10 uM incubated for 48 hrs by DAPI staining based fluorescence microscopy; type: functional, cell-based; details: in the assay text read “Hoechst 33342” for “DAPI”
How it was run: (§3)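 After 48 h exposure to 1, 5 or 10 μM, nuclei stained with DAPI (methods name Hoechst 33342). Chromatin condensation and nuclear pyknosis scored by fluorescence microscopy at 400× against untreated cells.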

HCT-116 [9] = assay: Induction of apoptosis in human HCT116 cells assessed as induction of […] pyknosis at 1 to 10 uM incubated for 48 hrs by DAPI staining based fluorescence microscopy; type: functional, cell-based; details: in the assay text read “Hoechst 33342” for “DAPI”; how it was run: as §3
HCT-116 [10] = assay: Induction of apoptosis in human HCT116 cells assessed as early apoptotic cells level at 5 uM incubated for 48 hrs by Annexin V-FITC and propidium iodide staining based flow cytometry; type: functional
How it was run: (§4)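 2×10⁵ cells per well, adhered overnight, then exposed 48 h to compound at 1, 5 or 10 μM. Annexin V-FITC/PI double staining, read by flow cytometry. Annexin V+/PI− counted as early apoptotic, Annexin V+/PI+ as late. Gambogic acid 1 μM comparator.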

HCT-116 [11] = assay: Induction of apoptosis in human HCT116 cells assessed as early apoptotic cells level at 10 uM incubated for 48 hrs by Annexin V-FITC and propidium iodide staining based flow cytometry; type: functional; how it was run: as §4
HCT-116 [12] = assay: Induction of apoptosis in human HCT116 cells assessed as late apoptotic cells level at 5 uM incubated for 48 hrs by Annexin V-FITC and propidium iodide staining based flow cytometry; type: functional; how it was run: as §4
HCT-116 [13] = assay: Induction of apoptosis in human HCT116 cells assessed as late apoptotic cells level at 10 uM incubated for 48 hrs by Annexin V-FITC and propidium iodide staining based flow cytometry; type: functional; how it was run: as §4
HCT-116 [14] = assay: Induction of cell cycle arrest in human HCT116 cells assessed accumulation at G2/M phase at 5 uM incubated for 48 hrs by propidium iodide staining based flow cytometry (reference value: 11.88%); type: functional
How it was run: (§5)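 2×10⁵ cells per well, adhered overnight, then treated 48 h at 5 or 10 μM. Cells fixed in cold 70% ethanol overnight, RNase A treated 30 min at 37 °C, PI stained 15 min at 4 °C. DNA content measured by flow cytometry; phase distribution compared with untreated control.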

HCT-116 [15] = assay: Induction of cell cycle arrest in human HCT116 cells assessed accumulation at G2/M phase at 10 uM incubated for 48 hrs by propidium iodide staining based flow cytometry (reference value: 11.88%); type: functional; how it was run: as §5
HCT-116 [16] = assay: Induction of cell cycle arrest in human HCT116 cells assessed reduction in accumulation at G1 phase at 5 to 10 uM incubated for 48 hrs by propidium iodide staining based flow cytometry; type: functional; how it was run: as §5
HCT-116 [17] = assay: Induction of cell cycle arrest in human HCT116 cells assessed reduction in accumulation at S phase at 5 to 10 uM incubated for 48 hrs by propidium iodide staining based flow cytometry; type: functional; how it was run: as §5
HCT-116 [18] = assay: Reduction in alpha-tubulin protein expression in human HCT116 cells at 1 to 10 uM incubated for 48 hrs by Western blot analysis; type: functional, cell-based
How it was run: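 After 48 h treatment, cells lysed in buffer of 100 mM Tris-Cl pH 6.8, 4% SDS, 20% glycerol, 200 mM β-mercaptoethanol, 1 mM PMSF, aprotinin. Lysates spun 12000g for 30 min at 4 °C and protein quantified by BCA. Proteins run on 10% SDS-PAGE, semi-dry transferred to PVDF, probed overnight at 4 °C with anti-α-tubulin 1:1000 and GAPDH 1:1000 loading control, then HRP secondary. ECL detection with densitometry.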

| SMILES | IC50 (A549) [µM] | IC50 (HepG2) [µM] | IC50 (MDA-MB-231) [µM] | IC50 (MKN-45) [µM] | IC50 (HCT-116 [1]) [µM] | MED (Danio rerio) [µM] | further results |
| --- | --- | --- | --- | --- | --- | --- | --- |
| COc1cc(CCc2ccccn2)cc(OC)c1O | > 25 | 4.84 | > 25 | 0.66 | 3.06 | 25 to 50 |  |
| COc1ccc(CCc2ccc(Cl)cc2)cc1OC | > 25 | 0.74 | 1.25 | 1.52 | 0.52 | >50 |  |
| COc1ccc(CCc2ccc([N+](=O)[O-])cc2)cc1OC | > 25 | 1.6 | > 25 | 13.7 | 5.97 | >50 |  |
| COc1ccccc1CCc1cc(OC)c(O)c(OC)c1 | 1.74 | 2.48 | > 25 | 2.48 | 14.5 | 1.25 to 2.5 |  |
| CC(C)=CCC[C@]1(C)C=Cc2c(O)c3c(c(CC=C(C)C)c2O1)O[C@]12C(=C[C@@H]4C[C@H]1C(C)(C)O[C@@]2(C/C=C(/C)C(=O)O)C4=O)C3=O [GAMBOGIC ACID] | 1.47 | 2.36 | 1.33 | 4.27 | 3.11 |  | Activity (HCT-116 [2]): 33%; Activity (HCT-116 [3]): 31.8% |
| COc1ccc(CCc2ccccc2Cl)cc1OC | > 25 | 4.93 | > 25 | 2.04 | 6.16 | 20 to 25 |  |
| COc1ccc(CCc2ccccc2)cc1OC | > 25 | 2.08 | > 25 | 21.9 | 2.56 | >50 |  |
| Cc1cc(C)c(/C=C2\C(=O)Nc3ccccc32)[nH]1 [SEMAXANIB] |  |  |  |  |  | 1.25 to 2.5 |  |
| COc1ccc(CCc2ccccn2)cc1OC | > 25 | 13.8 | 10.5 | 11.1 | 0.93 | >50 |  |
| COc1cc(CCc2cccc(Cl)c2Cl)cc(OC)c1O | 3.99 | 4.77 | 6.87 | 0.011 | 8.78 | 5 to 10 |  |
| COc1ccc(CCc2ccc(OC)c(OC)c2)cc1O | 4.79 | 4.05 | 0.081 | > 25 | 5.26 | 40 to 50 |  |
| COc1cc(CCc2ccc(Cl)cc2Cl)cc(OC)c1O | 3.84 | 6.74 | > 25 | 4.46 | 2.98 | 5 to 10 |  |

Continued, in another order:

| IC50 (A549) [µM] | IC50 (HepG2) [µM] | IC50 (MDA-MB-231) [µM] | IC50 (MKN-45) [µM] | IC50 (HCT-116 [1]) [µM] | SMILES | MED (Danio rerio) [µM] | further results |
| --- | --- | --- | --- | --- | --- | --- | --- |
| 10.9 | 7.83 | > 25 | 1.04 | 0.53 | COc1cc(CCc2ccccc2)cc(OC)c1O | 20 to 25 |  |
| 4.15 | 5.47 | > 25 | 10.7 | 1.19 | COc1cc(CCc2ccc(F)cc2)cc(OC)c1O | >50 |  |
| > 25 | 2.17 | 6.3 | 3.81 | 3.74 | COc1cc(CCc2ccncc2)cc(OC)c1O | >50 |  |
| > 25 | > 25 | 0.92 | 3.98 | 7.89 | COc1ccc(CCc2ccc(F)cc2)cc1OC | >50 |  |
| 22.9 | 8.78 | > 25 | 0.74 | 0.33 | COc1cc(CCc2ccc(Cl)cc2)cc(OC)c1O | >50 |  |
| 2.1 | 3.76 | 0.082 | 3.51 | 2.29 | COc1cc(CCc2cc(OC)c(O)c(OC)c2)ccc1O [MOSCATILIN] | 2.5 to 5 |  |
| 9.13 | 11 | 8.05 | 15.4 | 3.16 | COc1cc(CCc2ccc([N+](=O)[O-])cc2)cc(OC)c1O |  |  |
| 2.24 | 12.4 | > 25 | 2.97 | 7.57 | COc1cc(CCc2cccc(F)c2)cc(OC)c1O | 15 to 20 |  |
| > 25 | 8.49 | > 25 | 1.49 | 15.8 | COc1cc(CCc2ccc(Br)cc2)cc(OC)c1O | 2.5 to 5 |  |
| 2.13 | 2.19 | 21.1 | 24.5 | 0.25 | COc1cc(CCc2ccccc2Cl)cc(OC)c1O | 0.62 to 1.25 | viability at 72 h, 50 µM [4]: 84.4%; Activity (HCT-116 [5]): Dose-dependent effect; Activity (HCT-116 [6]): Dose-dependent effect; Activity (HCT-116 [7]): Dose-dependent effect; Activity (HCT-116 [8]): Active; Activity (HCT-116 [9]): Active; Activity (HCT-116 [2]): 24.8%; Activity (HCT-116 [10]): 34.5%; Activity (HCT-116 [11]): 36.9%; Activity (HCT-116 [3]): 18.1%; Activity (HCT-116 [12]): 22.4%; Activity (HCT-116 [13]): 37.2%; Activity (HCT-116 [14]): 85.22%; Activity (HCT-116 [15]): 82.47%; Activity (HCT-116 [16]): Active; Activity (HCT-116 [17]): Active; Activity (HCT-116 [18]): Active |
| 3.64 | 2.27 | 1.64 | 2.06 | 2.69 | COc1cc(CCc2ccc(OC)c(OC)c2)ccc1O | >50 |  |
| 13.4 | 16.1 | 2.52 | 20.6 | 1.86 | COc1cc(CCc2ccc(Cl)c(Cl)c2)cc(OC)c1O | 20 to 25 |  |
| > 25 | 1.03 | 9.22 | > 25 | 0.88 | COc1cc(CCc2ccccc2F)cc(OC)c1O | 10 to 15 |  |
